Laboratory results from ChEMBL document CHEMBL4732155 (Eur J Med Chem, 2021).
Calls of active or inactive are those of the source. No cut-off for these calls is given here.

Tests used:
[1] = Inhibition of yeast Cdc48 assessed as reduction in ATPase activity measured after 60 mins by biomol green reagent based assay; parameters: species or system Saccharomyces cerevisiae
How it was run: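 Incubation ran 60 min at room temperature and was stopped with Biomol Green. Phosphate was read as absorbance at 635 nm. IC50 came from an eight-dose titration, six replicates.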

[2] = tested on: HeLa; experiment: Antiproliferative activity against human HeLa cells after 48 hrs by celltiter-glo luminescence assay; format: functional, cell-based
[3] = tested on: RPMI-8226; experiment: Antiproliferative activity against human RPMI-8226 cells after 48 hrs by celltiter-glo luminescence assay; format: functional, cell-based; details: RPMI-8226, 48 h
[4] = Effect on PRKRIR expression in human HCT-116 cells at 15 uM measured after 6 hrs by LC-MS/MS analysis relative to control; format: functional
How it was run: (§1)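 HCT116 cells treated 6 h with DMSO, 15 μM or 30 μM compound, then pelleted. Peptides (1 μg) separated on a 25 cm C18 nano-column with a 136 min gradient and analysed by label-free LC-MS/MS on an Orbitrap Eclipse. Searched against the UniProt human database and quantified from normalized abundance. Two independent biological replicates per group; log2 fold change versus DMSO, p < 0.05.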

[5] = target: T1, Transitional endoplasmic reticulum ATPase (Homo sapiens, UniProt P55072); experiment: Binding affinity to His6-tagged p97 (unknown origin) expressed in Escherichia coli BL21 (DE3) assessed as Cys522-adduct formation by tandem mass spectrometry
T1 sequence (P55072 2-806 limits assumed): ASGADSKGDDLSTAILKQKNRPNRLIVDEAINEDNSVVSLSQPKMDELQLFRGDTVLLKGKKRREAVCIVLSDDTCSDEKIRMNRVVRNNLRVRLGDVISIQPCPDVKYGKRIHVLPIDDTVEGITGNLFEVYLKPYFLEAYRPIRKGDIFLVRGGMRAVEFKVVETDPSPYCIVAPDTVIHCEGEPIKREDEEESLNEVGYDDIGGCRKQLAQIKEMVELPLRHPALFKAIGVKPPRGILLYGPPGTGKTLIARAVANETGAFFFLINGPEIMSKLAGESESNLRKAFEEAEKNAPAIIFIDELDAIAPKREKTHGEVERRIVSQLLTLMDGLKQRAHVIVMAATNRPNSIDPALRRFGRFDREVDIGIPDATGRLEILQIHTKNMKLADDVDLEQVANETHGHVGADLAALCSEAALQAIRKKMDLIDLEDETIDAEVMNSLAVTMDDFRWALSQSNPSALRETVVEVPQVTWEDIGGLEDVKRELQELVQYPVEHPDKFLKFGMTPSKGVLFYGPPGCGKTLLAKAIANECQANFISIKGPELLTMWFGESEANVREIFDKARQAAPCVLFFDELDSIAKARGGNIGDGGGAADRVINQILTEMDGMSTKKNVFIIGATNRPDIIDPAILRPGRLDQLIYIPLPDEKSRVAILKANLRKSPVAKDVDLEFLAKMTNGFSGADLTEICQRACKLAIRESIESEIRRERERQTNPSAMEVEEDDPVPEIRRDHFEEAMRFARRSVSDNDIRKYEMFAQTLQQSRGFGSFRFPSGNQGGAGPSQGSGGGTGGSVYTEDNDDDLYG

[6] = target: T1, Transitional endoplasmic reticulum ATPase; experiment: Inhibition of p97 (unknown origin) expressed in HEK293 cells co-expressing TCRalpha-GFP assessed as reduction in ERAD-dependent reporter substrate TCRalpha-GFP degradation at 10 uM incubated for 60 to 120 mins by immunoblotting analysis; format: cell-based; details: time lower 60.0 min, time upper […]
How it was run: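 HEK293 cells stably expressing TCRα-GFP pretreated with 4 μM MG132 for 1 h and washed. Then incubated with 50 μM cycloheximide plus 10 μM compound for 60 or 120 min before harvest. Immunoblotted with anti-GFP, with anti-p97 as loading control.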

[7] = Effect on LAMP1 expression in human HCT-116 cells at 30 uM measured after 6 hrs by LC-MS/MS analysis relative to control; format: functional; how it was run: as §1
[8] = Effect on ZFAND1 expression in human HCT-116 cells at 15 uM measured after 6 hrs by LC-MS/MS analysis relative to control; format: functional; how it was run: as §1
[9] = Effect on KEAP1 expression in human HCT-116 cells at 15 uM measured after 6 hrs by LC-MS/MS analysis relative to control; format: functional; how it was run: as §1
[10] = Effect on KNTC1 expression in human HCT-116 cells at 15 uM measured after 6 hrs by LC-MS/MS analysis relative to control; format: functional; how it was run: as §1
[11] = Effect on BRCC3 expression in human HCT-116 cells at 30 uM measured after 6 hrs by LC-MS/MS analysis relative to control; format: functional; how it was run: as §1
[12] = Effect on STIM1 expression in human HCT-116 cells at 15 uM measured after 6 hrs by LC-MS/MS analysis relative to control; format: functional; how it was run: as §1
[13] = Effect on PLEC expression in human HCT-116 cells at 15 uM measured after 6 hrs by LC-MS/MS analysis relative to control; format: functional; how it was run: as §1
[14] = Effect on STIM1 expression in human HCT-116 cells at 30 uM measured after 6 hrs by LC-MS/MS analysis relative to control; format: functional; how it was run: as §1
[15] = target: Transitional endoplasmic reticulum ATPase (Homo sapiens, UniProt P55072, C522A); experiment: Inhibition of His6-tagged p97 C522A mutant (unknown origin) expressed in Escherichia coli BL21 (DE3) assessed as reduction in ATPase activity measured after 60 mins by biomol green reagent based assay
Transitional endoplasmic reticulum ATPase (Homo sapiens, UniProt P55072, C522A), sequence (P55072 2-806 C522A limits assumed): as the sequence (P55072 2-806 limits assumed) above, with C521A counted along it
How it was run: (§2)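 His6-p97 expressed in E. coli BL21(DE3), purified by Ni-NTA and gel filtration (500–600 kDa fractions, ≥95% pure). Phosphate read by Biomol Green at 635 nm. Eight-dose titrations; IC50 from six replicates. Thiol tests added DTT or cysteine during preincubation.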

[16] = Effect on BRCC3 expression in human HCT-116 cells at 15 uM measured after 6 hrs by LC-MS/MS analysis relative to control; format: functional; how it was run: as §1
[17] = Effect on EPPK1 expression in human HCT-116 cells at 15 uM measured after 6 hrs by LC-MS/MS analysis relative to control; format: functional; how it was run: as §1
[18] = Effect on SQSTM1 expression in human HCT-116 cells at 15 uM measured after 6 hrs by LC-MS/MS analysis relative to control; format: functional; how it was run: as §1
[19] = Effect on CDK2AP1 expression in human HCT-116 cells at 15 uM measured after 6 hrs by LC-MS/MS analysis relative to control; format: functional; how it was run: as §1
[20] = tested on: HCT-116; experiment: Antiproliferative activity against CB-5083-resistant human HCT-116 cells after 48 hrs by celltiter-glo luminescence assay; format: functional, cell-based
How it was run: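 CellTiter-Glo viability in HCT116 lines carrying resistance mutations in p97 (CB-5083-resistant: D649A/T688A; NMS-873-resistant: A530T). Cells seeded at 750 or 3000/well within the linear range of a per-line standard curve, in DMEM with 5% FBS. Treated 24 h after seeding with eight three-fold dilutions for 48 h. IC50 from percent growth versus DMSO control; mean ± SEM of four replicate experiments.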

[21] = Effect on PRKRIR expression in human HCT-116 cells at 30 uM measured after 6 hrs by LC-MS/MS analysis relative to control; format: functional; how it was run: as §1
[22] = Effect on KNTC1 expression in human HCT-116 cells at 30 uM measured after 6 hrs by LC-MS/MS analysis relative to control; format: functional; how it was run: as §1
[23] = Effect on EPPK1 expression in human HCT-116 cells at 30 uM measured after 6 hrs by LC-MS/MS analysis relative to control; format: functional; how it was run: as §1
[24] = Effect on AP2M1 expression in human HCT-116 cells at 30 uM measured after 6 hrs by LC-MS/MS analysis relative to control; format: functional; how it was run: as §1
[25] = target: T1, Transitional endoplasmic reticulum ATPase; experiment: Inhibition of His6-tagged p97 (unknown origin) expressed in Escherichia coli BL21 (DE3) assessed as reduction in ATPase activity measured after 60 mins in presence of cysteine by biomol green reagent based assay; how it was run: as §2

C=CC(=O)Nc1ncnc2c1c(-c1ccccc1)nn2C(C)(C)C
IC50 [1]: 376 µM
IC50 [2]: 6.1 µM
IC50 [3]: 3.4 µM
log2FC [4]: 0.69
Activity [5]: Active
inhibition [6]: Active
log2FC [7]: -0.66
log2FC [8]: 0.49
log2FC [9]: -0.46
log2FC [10]: -0.43
log2FC [11]: 0.83
log2FC [12]: 1.49
log2FC [13]: 0.33
log2FC [14]: 1.65
IC50 [15]: 110 µM
log2FC [16]: 0.94
log2FC [17]: 0.38
log2FC [18]: 0.42
log2FC [19]: -0.48
Activity [20]: Active
log2FC [21]: 0.68
log2FC [22]: -0.87
log2FC [23]: 0.64
log2FC [24]: -0.38
inhibition [25]: Active
